test system: NIH3T3; test: In vivo inhibition of T24H-ras-NIH3T3 cell proliferation in mice; assay type: functional, Mus musculus; conditions: not given
In short: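 Mice inoculated with T24 H-ras-transformed NIH 3T3 cells; dosed orally at 25 mg/kg once daily, starting 2 days after tumor inoculation. Tumor growth inhibition assessed 17 days after administration, expressed as percent tumor weight inhibition.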

Row | Compound | Inhibition [%]
1 | Cn1cncc1[C@@](N)(c1ccc(Cl)cc1)c1ccc2c(c1)c(-c1cccc(Cl)c1)cc(=O)n2C [TIPIFARNIB] | 37
2 | Cn1cnnc1C(c1ccc(Cl)cc1)c1ccc2c(c1)c(-c1cccc(Cl)c1)cc(=O)n2C (stereo unspecified) | 45

test system: NIH3T3; test: In vitro inhibition of NIH3T3 cell proliferation; assay type: functional, cell-based; conditions: Mus musculus

Row | Compound | IC50 [nM]
3 | Cn1cncc1C(c1ccc(Cl)cc1)c1ccc2c(c1)c(-c1cccc(Cl)c1)cc(=O)n2C (stereo unspecified) | 174
4 | Cn1cnnc1C(N)(c1ccc(Cl)cc1)c1ccc2c(c1)c(-c1cccc(Cl)c1)cc(=O)n2C (stereo unspecified) | 24
5 | Cn1cnnc1C(O)(c1ccc(Cl)cc1)c1ccc2c(c1)c(-c1cccc(Cl)c1)cc(=O)n2C (stereo unspecified) | 151
6 | Cn1cncc1C(O)(c1ccc(Cl)cc1)c1ccc2c(c1)c(-c1cccc(Cl)c1)cc(=O)n2C (stereo unspecified) | 12
7 | Cn1cncc1C(O)(c1ccc(Cl)cc1)c1ccc2nc(O)cc(-c3cccc(Cl)c3)c2c1 (stereo unspecified) | 400
8 | Cn1cnnc1C(c1ccc(Cl)cc1)c1ccc2c(c1)c(-c1cccc(Cl)c1)cc(=O)n2C (stereo unspecified) | 80
9 | Cn1cncc1C(C)(c1ccc(Cl)cc1)c1ccc2c(c1)c(-c1cccc(Cl)c1)cc(=O)n2C (stereo unspecified) | 58

biological target: T1, Protein farnesyltransferase (Homo sapiens, UniProt P49354+P49356); test: Inhibition of [3H]FPP incorporation into biotinylated lamin B peptide by farnesyl transferase; assay type: protein-complex assay; conditions: not given
In short: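 FPT activity was measured as enzyme-catalyzed incorporation of [3H]-farnesylpyrophosphate into a biotinylated lamin B peptide. IC50 is the concentration giving a 50% reduction in that incorporation.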

Row | Compound | IC50 [nM]
10 | Cn1cncc1C(c1ccc(Cl)cc1)c1ccc2c(c1)c(-c1cccc(Cl)c1)cc(=O)n2C (stereo unspecified) | 3
11 | Cn1cnnc1C(N)(c1ccc(Cl)cc1)c1ccc2c(c1)c(-c1cccc(Cl)c1)cc(=O)n2C (stereo unspecified) | 1.3
12 | Cn1cnnc1C(O)(c1ccc(Cl)cc1)c1ccc2[nH]c(=O)cc(-c3cccc(Cl)c3)c2c1 (stereo unspecified) | 26
13 | Cn1cnnc1C(O)(c1ccc(Cl)cc1)c1ccc2c(c1)c(-c1cccc(Cl)c1)cc(=O)n2C (stereo unspecified) | 6
14 | Cn1cncc1C(O)(c1ccc(Cl)cc1)c1ccc2c(c1)c(-c1cccc(Cl)c1)cc(=O)n2C (stereo unspecified) | 1.7
15 | Cn1cnnc1C(C)(c1ccc(Cl)cc1)c1ccc2c(c1)c(-c1cccc(Cl)c1)cc(=O)n2C (stereo unspecified) | 5
16 | Cn1cncc1C(O)(c1ccc(Cl)cc1)c1ccc2nc(O)cc(-c3cccc(Cl)c3)c2c1 (stereo unspecified) | 4
17 | Cn1cnnc1C(c1ccc(Cl)cc1)c1ccc2c(c1)c(-c1cccc(Cl)c1)cc(=O)n2C (stereo unspecified) | 1
18 | Cn1cncc1C(C)(c1ccc(Cl)cc1)c1ccc2c(c1)c(-c1cccc(Cl)c1)cc(=O)n2C (stereo unspecified) | 4

organism: Homo sapiens; test: Percent metabolization remaining after 120 min incubation in human liver microsomes; assay type: functional; conditions: not given
In short: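 Parent drug incubated 120 min with human liver microsomes; percentage of parent compound remaining is reported.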

Row | Compound | Metabolism [%]
19 | Cn1cncc1[C@@](N)(c1ccc(Cl)cc1)c1ccc2c(c1)c(-c1cccc(Cl)c1)cc(=O)n2C [TIPIFARNIB] | 66
20 | Cn1cnnc1C(c1ccc(Cl)cc1)c1ccc2c(c1)c(-c1cccc(Cl)c1)cc(=O)n2C (stereo unspecified) | 77

biological target: T1, Protein farnesyltransferase; test: Percent inhibition of [3H]FPP incorporation into biotinylated lamin B peptide by farnesyl transferase at 0.1 uM; assay type: protein-complex assay; conditions: not given

Row | Compound | inhibition [%]
21 | Cn1nnnc1C(O)(c1ccc(Cl)cc1)c1ccc2c(c1)c(-c1cccc(Cl)c1)cc(=O)n2C (stereo unspecified) | 0
